From PMC6126370 (Investigational new drugs, 2017)
Each block holds one molecule with its values, some of them ahead of it.

What was measured:
[1] = PU-H71 metabolites in patient plasma; format: in vivo, human; details: aliquot of patient plasma, Fig. 5a
[2] = tested on: mouse xenografts of triple negative breast cancer, lymphoma, myeloma, pancreatic, and hepatocellular carcinoma; details: preclinical mouse xenografts; cited from earlier work
[3] = tested on: patients with advanced solid tumors; details: human, in vivo
[4] = Clinical pharmacokinetics of PU-H71 in plasma and urine; format: in vivo, human; details: for Urinary excretion: 1-h i.v. infusion
In short: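 Patients with refractory solid tumors received the test compound (10–470 mg/m2) as a 1-h i.v. infusion. Heparinised blood was drawn on cycle 1 day 1 pre-infusion, 30 min after start, 5 min before end, and 1.5–24 h after start. Plasma was stored at −70 °C. Urine was collected every void on day 1. Plasma was acetonitrile-precipitated with deuterated internal standard and run on HPLC/MS against a control-plasma standard curve. Cmax/Tmax were taken by inspection and AUC by trapezoidal rule.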

[5] = tested on: human liver microsomal fractions; experiment: In vitro metabolism in liver microsomes or S9 fractions; format: in vitro ADME
In short: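 Test compound at 1 and 10 μM was incubated with human liver microsomes or S9 fraction (0.5 mg protein/mL) with 1 mM NADPH and 3.3 mM […] in 100 mM phosphate, pH 7.4, at 37 °C with shaking. For O-methylation, 0.1 mM S-adenosyl methionine was added. Aliquots were processed like plasma and analysed by LC/MS.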

[6] = tested on: refractory solid tumors; experiment: Clinical response by RECIST 1.1; format: in vivo, human
In short: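 Adults (≥18 y) with solid tumors refractory to or lacking standard therapy received the test compound i.v. over 1 h on days 1 and 8 of 21-day cycles. Doses were 10–470 mg/m2/day, escalated by modified accelerated titration and then 3+3. Response was assessed by RECIST criteria in evaluable patients.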

[7] = tested on: Bcl-6-dependent diffuse large B-cell lymphoma (DLBCL), hepatocellular carcinoma (HCC), and breast cancer cell lines; details: preclinical studies, through induction of apoptosis; cited from earlier work
[8] = 14 patients evaluable of 17 enrolled

- peak in representative ion mass tracing [1]: observed
Structure (SMILES): NCCCn1c(Sc2cc3c(cc2I)OCO3)nc2c(N)ncnc21 [compound 471, de-isopropyl PU-H71]

- dependency of T1/2 to dose level ([4]; 10 to 470 mg/m^2): no dependency to dose level
- fraction of total AUC (± SD) during the infusion ([4]; all dose levels): 19.6% ± 11.3%
- Urinary excretion ([4]; dose level 1 (10 mg/m^2), day 1, 1 patient): 5.5%
- Urinary excretion ([4]; dose level 4 (60 mg/m^2), day 1, 1 patient): 8.8%
- Urinary excretion ([4]; dose level 5 (80 mg/m^2), day 1, mean ± SD of 2 patients): 6.7 ± 1.3%
- Urinary excretion ([4]; dose level 6 (110 mg/m^2), day 1, mean ± SD of 3 patients): 6.7 ±4.6%
- Urinary excretion ([4]; dose level 7 (150 mg/m^2), day 1, 1 patient): 8.1%
- Urinary excretion ([4]; dose level 8 (200 mg/m^2), day 1, mean ± SD of 2 patients): 6.0 ± 4.2%
- Urinary excretion ([4]; dose level 9 (266 mg/m^2), day 1, 1 patient): 5.4%
- Urinary excretion ([4]; dose level 10 (354 mg/m^2), day 1, mean ± SD of 3 patients): 8.6 ± 4.6%
- Urinary excretion ([4]; dose level 11 (470 mg/m^2), day 1, 1 patient): 5.7%
- Tmax ([4]; human, plasma, intravenous): ≤ 1 h
- half-life ([4]; human, plasma, intravenous): 2.7 to 19.8 h
- half-life ([4]; human, plasma, iv): 8.4 ± 3.6 h
- AUC(0-inf) ([4]; human, plasma, iv, 10 mg/m^2): 0.517 µM·h
- AUC(0-t) ([4]; human, plasma, iv, 10 mg/m^2): 0.45 µM·h
- Cmax ([4]; human, plasma, iv, 10 mg/m^2): 0.2 µM
- clearance ([4]; human, plasma, iv, 10 mg/m^2): 17.2 mL/min/kg
- half-life ([4]; human, plasma, iv, 10 mg/m^2): 2.7 h
- AUC(0-inf) ([4]; human, plasma, iv, 20 mg/m^2): 1.67 µM·h
- AUC(0-t) ([4]; human, plasma, iv, 20 mg/m^2): 1.23 µM·h
- Cmax ([4]; human, plasma, iv, 20 mg/m^2): 0.3 µM
- clearance ([4]; human, plasma, iv, 20 mg/m^2): 10.5 mL/min/kg
- half-life ([4]; human, plasma, iv, 20 mg/m^2): 10.5 h
- half-life ([4]; human, plasma, iv, 40 mg/m^2): 9.2 h
- AUC(0-inf) ([4]; human, plasma, iv, 60 mg/m^2): 5.02 µM·h
- AUC(0-t) ([4]; human, plasma, iv, 60 mg/m^2): 4.55 µM·h
- Cmax ([4]; human, plasma, iv, 60 mg/m^2): 1.3 µM
- clearance ([4]; human, plasma, iv, 60 mg/m^2): 10.5 mL/min/kg
- half-life ([4]; human, plasma, iv, 60 mg/m^2): 6.1 h
- AUC(0-inf) ([4]; human, plasma, iv, 80 mg/m^2): 16.8 µM·h
- AUC(0-t) ([4]; human, plasma, iv, 80 mg/m^2): 15 µM·h
- Cmax ([4]; human, plasma, iv, 80 mg/m^2): 5.7 ± 0.1 µM
- clearance ([4]; human, plasma, iv, 80 mg/m^2): 4.17 mL/min/kg
- half-life ([4]; human, plasma, iv, 80 mg/m^2): 6.7 ± 0.1 h
- AUC(0-inf) ([4]; human, plasma, iv, 110 mg/m^2): 22.9 µM·h
- AUC(0-t) ([4]; human, plasma, iv, 110 mg/m^2): 19.8 µM·h
- Cmax ([4]; human, plasma, iv, 110 mg/m^2): 7.3 ± 2.4 µM
- clearance ([4]; human, plasma, iv, 110 mg/m^2): 4.67 mL/min/kg
- half-life ([4]; human, plasma, iv, 110 mg/m^2): 7.6 ± 0.2 h
- AUC(0-inf) ([4]; human, plasma, iv, 150 mg/m^2): 29.5 µM·h
- AUC(0-t) ([4]; human, plasma, iv, 150 mg/m^2): 25.6 µM·h
- Cmax ([4]; human, plasma, iv, 150 mg/m^2): 8.7 µM
- clearance ([4]; human, plasma, iv, 150 mg/m^2): 4.5 mL/min/kg
- half-life ([4]; human, plasma, iv, 150 mg/m^2): 7.2 h
- AUC(0-inf) ([4]; human, plasma, iv, 200 mg/m^2): 41.3 µM·h
- AUC(0-t) ([4]; human, plasma, iv, 200 mg/m^2): 34.8 µM·h
- Cmax ([4]; human, plasma, iv, 200 mg/m^2): 8 ± 4.5 µM
- clearance ([4]; human, plasma, iv, 200 mg/m^2): 4.33 mL/min/kg
- half-life ([4]; human, plasma, iv, 200 mg/m^2): 7.1 ± 0.5 h
- AUC(0-inf) ([4]; human, plasma, iv, 266 mg/m^2): 90.8 µM·h
- AUC(0-t) ([4]; human, plasma, iv, 266 mg/m^2): 59.9 µM·h
- Cmax ([4]; human, plasma, iv, 266 mg/m^2): 7.8 µM
- clearance ([4]; human, plasma, iv, 266 mg/m^2): 2.5 mL/min/kg
- half-life ([4]; human, plasma, iv, 266 mg/m^2): 10.2 h
- AUC(0-inf) ([4]; human, plasma, iv, 354 mg/m^2): 180 µM·h
- AUC(0-t) ([4]; human, plasma, iv, 354 mg/m^2): 114 µM·h
- Cmax ([4]; human, plasma, iv, 354 mg/m^2): 17.3 ± 8.5 µM
- clearance ([4]; human, plasma, iv, 354 mg/m^2): 2.17 mL/min/kg
- half-life ([4]; human, plasma, iv, 354 mg/m^2): 11.5 ± 7.3 h
- AUC(0-inf) ([4]; human, plasma, iv, 470 mg/m^2): 203 µM·h
- AUC(0-t) ([4]; human, plasma, iv, 470 mg/m^2): 143 µM·h
- Cmax ([4]; human, plasma, iv, 470 mg/m^2): 33.7 µM
- clearance ([4]; human, plasma, iv, 470 mg/m^2): 2 mL/min/kg
- half-life ([4]; human, plasma, iv, 470 mg/m^2): 10.8 h
- given dose (± SD) recovered as free drug in urine ([4]; total urine collected in 24 h, average for all dose levels): 6.7 ± 3.0%
- most active phase 1 reaction ([5]; forms catechol 501): O-demethylation
Structure (SMILES): CC(C)NCCCn1c(Sc2cc3c(cc2I)OCO3)nc2c(N)ncnc21 [PU-H71, 6-amino-8-[(6-iodo-1,3-benzodioxol-5-yl)thio]-N-(1-methylethyl)-9H–purine-9-propanamine]
- growth inhibitory effects in xenografts [2]: potent and lasting growth inhibitory effects
- dose level of first grade ≥ 2 toxicity [3]: DL 6
- phase 1 reactions ([5]; NADPH, 37 °C): S-oxidation, N-dealkylation, de-iodination, and O-demethylation
- progressive disease within the first 2 cycles ([6]; 14 evaluable patients): Eight of the evaluable patients progressed early
- patients with best response of stable disease [6, 8]: 35%
- patients with best response of stable disease for >2 cycles (number) [6, 8]: 6
- cytotoxicity [7]: high cytotoxicity
